Shown are actives, neighbours in structure and some others; about 3.8% of the full set was active somewhere.
MPTP inh – blocks calcium-induced mitochondrial swelling. isolated mouse mitochondria, Ca2+ swelling absorbance, 30 min. inhibition, % at 10 µM. actives 1.4% (n = 360,000). AID 602449;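 active = inhibition of 50% or more, scaled per plate between neutral and stimulator controls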;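 note: 0% = DMSO wells given calcium and 100% = 1 mM EGTA wells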
GPR7 antag – human neuropeptides B/W receptor 1 antagonism | P48145 | GPR7-expressing cells, fluorescence antagonist assay | inhibition, % at 4.4 µM | actives 1.1% (n = 290,000) | AID 1861; in the data active = inhibition above about 16%, passing the limit was not always enough;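 note: cells stimulated with the agonist NPW; 0% = agonist with vehicle and 100% = vehicle without agonist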
Target sequence (P48145 whole entry, looked up): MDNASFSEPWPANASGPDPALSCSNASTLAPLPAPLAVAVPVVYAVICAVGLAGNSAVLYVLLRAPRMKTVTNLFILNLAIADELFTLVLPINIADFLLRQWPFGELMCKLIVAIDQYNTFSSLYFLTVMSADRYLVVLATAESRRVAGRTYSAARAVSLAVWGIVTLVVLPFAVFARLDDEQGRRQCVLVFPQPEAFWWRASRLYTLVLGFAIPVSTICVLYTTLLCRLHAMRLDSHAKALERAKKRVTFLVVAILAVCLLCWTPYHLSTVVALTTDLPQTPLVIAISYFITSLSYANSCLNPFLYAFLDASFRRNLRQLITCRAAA
CHO parental Ca – signal in parental CHO cells, OX1R antagonist counter-screen; parental CHO-K1, ATP-induced calcium, Fluo-8 fluorescence; inhibition, % at 5.6 µM; actives 0.63% (n = 330,000); AID 463079;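 active = inhibition above that plate's mean sample inhibition plus 3 SD, cut at about 26% in these data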;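 note: 0% = ATP-challenged DMSO wells and 100% = DMSO wells without ATP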
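Material – parental CHO cells · Reagent – ATP stimulus · Compound – single nominal dose of 5.6 µM per compound · Detection – Fluo-8 fluorescence · Read-out basis – percent inhibition of calcium signal · Controls – ATP-challenged DMSO wells low, unchallenged DMSO wells high · Repeats – no replicates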
OX1R antag-1 – antagonists of human orexin 1 receptor (OX1R). O43613. inhibition, % at 6.6 µM. OX1R-expressing cells, FRET antagonist read-out. actives 1.8% (n = 330,000). AID 485270; in the data active = inhibition mostly above about 38%, no sharp cut-off; inactive = mostly below about 40%;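 note: 0% = agonist challenge alone and 100% = reference antagonist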
OX1R antag-2 – antagonists of human orexin 1 receptor; O43613; CHO/OX1R cells, Fluo-8 calcium fluorescence, orexin A; inhibition, % at 5 µM; actives 0.43% (n = 330,000); AID 434989;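 active = inhibition above its plate's threshold, mean inhibition of all tested compounds on the plate plus 3 SD, cut at about 37% in these data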;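 note: 0% = orexin A challenge wells and 100% = SB-334867-A antagonist wells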
Rh123 counter – membrane potential counter-screen of mitochondrial pore inhibitors. shares compounds with MPTP inh. isolated mitochondria, Rhodamine 123 fluorescence. inhibition, % at 10 µM. actives 78% (n = 5,000). AID 624504; in the data active = inhibition above about 22%;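 note: 0% = DMSO vehicle and 100% = positive control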
MPTP swell DR – MPTP inhibition, dose response swelling confirmation; shares compounds with MPTP inh; isolated mitochondria swelling, absorbance; IC50, µM; actives 58% (n = 780); AID 651561; in the data active = IC50 below about 20 µM
MPTP counter DR – active in counter-screen for permeability transition pore inhibitors | actives 49% (n = 780) | shares compounds with MPTP inh | AID 651564 | isolated mitochondria counterscreen, fluorescence read-out | IC50, µM; in the data active = IC50 below about 80 µM
* hit, by the source's call.

Screening Cc1cc(C)cc(OCC(=O)N2N=C(C(F)(F)F)CC2(O)C(C)(C)C)c1 (configuration not stated) returned MPTP inh 57*, GPR7 antag -12, CHO parental Ca 40*, OX1R antag-1 8, OX1R antag-2 8 and Rh123 counter 43*.
Screening C[n+]1cn(Cc2ccc(C#N)cc2)c2ccccc21 returned MPTP inh 0, GPR7 antag 5, CHO parental Ca -11, OX1R antag-1 12 and OX1R antag-2 -8.
For S=C(NCCCc1ccccc1)Nc1ccc(Cl)cc1 the results were MPTP inh 97*, GPR7 antag 7, CHO parental Ca -1, OX1R antag-1 14, OX1R antag-2 9 and Rh123 counter 91*.
`CCOC(=O)c1sc(NC(=O)Nc2ccc(Cl)cc2)nc1C` gave MPTP inh 97*, GPR7 antag 5, CHO parental Ca 43*, OX1R antag-1 67, OX1R antag-2 43 and Rh123 counter 67*.
CSc1cccc(CN2CCC(CO)(Cc3cccc(C(F)(F)F)c3)CC2)c1 was read as MPTP inh 72*, GPR7 antag -3, CHO parental Ca -12, OX1R antag-1 -1, OX1R antag-2 -24, Rh123 counter -8, MPTP swell DR 5.2* and MPTP counter DR 40*.
Screening COc1cccc(C(C)(O)c2nc(-c3cnc4ccccc4c3)cs2)c1 (configuration not stated) returned MPTP inh 5.
COc1ccc(NC(=O)C2Cc3c(-c4ccc(NC(C)=O)cc4)ccnc3O2)cc1OC (configuration not stated) was read as MPTP inh 0.
Screening Cc1ccc(N=Nc2c(N)n[nH]c2N)cc1 returned MPTP inh 0, GPR7 antag -7, CHO parental Ca -4, OX1R antag-1 25 and OX1R antag-2 -17.
For O=C(O)c1ccc(Nc2nc3ccccc3nc2NS(=O)(=O)c2ccc(F)cc2)cc1 the results were MPTP inh 75*, GPR7 antag -10, CHO parental Ca 7, OX1R antag-1 12, OX1R antag-2 6 and Rh123 counter 70*.
`CC(C)(C)S(=O)(=O)/C(C#N)=N/Nc1ccc(Cl)cc1` gave MPTP inh 92*, GPR7 antag -6, CHO parental Ca 11, OX1R antag-1 34, OX1R antag-2 2 and Rh123 counter 87*.
`CC(=O)c1ccc(OCc2ccc(Oc3c(Cl)cccc3[N+](=O)[O-])cc2)cc1` gave MPTP inh 56*, GPR7 antag -6, CHO parental Ca -3, OX1R antag-1 7, OX1R antag-2 -1 and Rh123 counter 36*.
For Cc1ccc(C(=O)NNC(=S)NC(=O)c2ccc(Cl)cc2Cl)cc1 the results were MPTP inh 88*, GPR7 antag 14, CHO parental Ca 45*, OX1R antag-1 1, OX1R antag-2 57* and Rh123 counter 8.
`COCCNC(=O)c1ccccc1NC(=O)CCSc1ccccc1` gave MPTP inh 0, GPR7 antag 8, CHO parental Ca -27, OX1R antag-1 7 and OX1R antag-2 -28.
For O=C(Nc1ccc(Cc2ccncc2)cc1)c1cccc([N+](=O)[O-])c1 the results were MPTP inh 18, GPR7 antag 0, CHO parental Ca 8, OX1R antag-1 8 and OX1R antag-2 -1.
For C/C(=N\NC(=O)c1nnn(-c2nonc2N)c1-c1ccc(Cl)c(Cl)c1)c1ccncc1 the results were MPTP inh 0, GPR7 antag 0, CHO parental Ca 12, OX1R antag-1 18 and OX1R antag-2 2.
For Cc1ccc(Cn2c(=N)n(CC(O)c3ccco3)c3ccccc32)cc1 (configuration not stated) the results were MPTP inh 70*, GPR7 antag 8, CHO parental Ca -20, OX1R antag-1 -8, OX1R antag-2 -26 and Rh123 counter 43*.
`CCOc1ccc(C(=O)Nc2cc(-c3nc4ccccc4[nH]3)ccc2C)cc1[N+](=O)[O-]` gave MPTP inh 0, GPR7 antag 1, CHO parental Ca -29, OX1R antag-1 30 and OX1R antag-2 -33.
Screening COC(=O)c1nc(NC(=O)c2ccc(Br)cc2)n[nH]1 returned MPTP inh 77*, GPR7 antag 18, CHO parental Ca -9, OX1R antag-1 -8, OX1R antag-2 -15, Rh123 counter 6, MPTP swell DR >100 and MPTP counter DR >80.

Assay outcomes deposited in PubChem by several laboratories.
